Results from ChEMBL document CHEMBL1909525, “Synthesis and anticonvulsant activity of novel 2,6-diketopiperazine derivatives. Part 1: perhydropyrrole[1,2-a]pyrazines” (Eur J Med Chem, 2011).

Test system: Rattus norvegicus
Assay: Anticonvulsant activity in po dosed albino Sprague-Dawley rat assessed as time needs to show peak effect for protection against maximal electroshock-induced seizure after 0.25 hrs
Format: functional
Outline: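 Rats dosed orally, compound in 0.5% methylcellulose. MES at 150 mA, 60 Hz, 0.2 s; scMET with pentylenetetrazole 70 mg/kg s.c. plus 30 min observation; rotorod for toxicity.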

Compound: O=C1NC(=O)[C@@H]2CCCN2[C@H]1c1ccccc1
- Time: 0.25 h
